Source: ChEMBL document CHEMBL2016480, “Structure-based ligand design of novel bacterial RNA polymerase inhibitors” (ACS Med Chem Lett, 2011)
≈ marks a conversion by molar mass, not a printed value.

Tests used:
Escherichia coli [1] = experiment: Antibacterial activity against kanamycin-resistant,acrAB::Tn903 deficient Escherichia coli SM1411 expressing lacI3, lacZ118, proB, trp, nalA, rpsL in the presence of polymyxin B nonapeptide; assay type: functional
Staphylococcus aureus [2] = experiment: Antibacterial activity against Staphylococcus aureus SH1000 expressing rsbU gene in the presence of polymyxin B nonapeptide; assay type: functional
Procedure, shortened: (§1)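 MICs by standard susceptibility testing per British Society for Antimicrobial Chemotherapy guidelines, run in triplicate. For the PMBN lines, tests were repeated with polymyxin B nonapeptide added as an outer-membrane permeabilizer.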

Bacillus subtilis [3] = experiment: Antibacterial activity against Bacillus subtilis 1S34 in the presence of polymyxin B nonapeptide; assay type: functional; procedure, shortened: as §1
[4] = Inhibition of DNA dependent RNA polymerase
Bacillus subtilis [5] = experiment: Antibacterial activity against Bacillus subtilis 1S34; assay type: functional; procedure, shortened: as §1
Escherichia coli [6] = experiment: Antibacterial activity against Escherichia coli 1411 expressing lacI3, lacZ118, proB, trp, nalA, rpsL; assay type: functional; procedure, shortened: as §1
Staphylococcus aureus [7] = experiment: Antibacterial activity against Staphylococcus aureus SH1000 expressing rsbU gene; assay type: functional; procedure, shortened: as §1
Escherichia coli [8] = experiment: Antibacterial activity against kanamycin-resistant,acrAB::Tn903 deficient Escherichia coli SM1411 expressing lacI3, lacZ118, proB, trp, nalA, rpsL; assay type: functional
Escherichia coli [9] = experiment: Antibacterial activity against Escherichia coli 1411 expressing lacI3, lacZ118, proB, trp, nalA, rpsL in the presence of polymyxin B nonapeptide; assay type: functional; procedure, shortened: as §1
Staphylococcus aureus [10] = experiment: Antibacterial activity against Staphylococcus aureus; assay type: functional
[11] = Inhibition of Escherichia coli DNA dependent RNA polymerase after 2 hrs by SYBR Green-based spectrophotometric analysis
Procedure, shortened: (§2)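 In vitro transcription assay with E. coli RNA polymerase on a Kool NC-45 RNAP template. Activity was reported as IC50 or as percentage inhibition at 100 μM compound.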

[12] = Inhibition of Escherichia coli DNA dependent RNA polymerase assessed as inhibition of [14C]UTP incorporation after 15 mins by liquid scintillation counting
Escherichia coli [13] = experiment: Inhibition of Escherichia coli DNA dependent RNA polymerase at 100 uM after 2 hrs by SYBR Green-based spectrophotometric analysis; procedure, shortened: as §2
[14] = Inhibition of chymotrypsin at 100 uM
Procedure, shortened: (§3)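 Counter-screens for promiscuous inhibition using malate dehydrogenase and chymotrypsin enzyme assays. Activity was reported as percentage inhibition at 100 μM compound.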

[15] = Inhibition of malate dehydrogenase at 100 uM; procedure, shortened: as §3
Saccharomyces cerevisiae = experiment: Inhibition of yeast RNA polymerase 2 at 100 uM
Procedure, shortened: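 Selectivity assay against yeast RNA polymerase II. Activity was reported as percentage inhibition at 100 μM compound.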

| SMILES | MIC (Escherichia coli [1]) [µg/mL] | MIC (Staphylococcus aureus [2]) [µg/mL] | MIC (Bacillus subtilis [3]) [µg/mL] | IC50 [4] [µM] | MIC (Bacillus subtilis [5]) [µg/mL] | MIC (Escherichia coli [6]) [µg/mL] | MIC (Staphylococcus aureus [7]) [µg/mL] | MIC (Escherichia coli [8]) [µg/mL] | MIC (Escherichia coli [9]) [µg/mL] | MIC (Staphylococcus aureus [10]) [µg/mL] | IC50 [11] [µM] | IC50 [12] [µM] | inhibition (Escherichia coli [13]) [%] | inhibition [14] [%] | inhibition [15] [%] | inhibition (Saccharomyces cerevisiae) [%] |
| --- | --- | --- | --- | --- | --- | --- | --- | --- | --- | --- | --- | --- | --- | --- | --- | --- |
| CCCC/C(C)=C/C=C(\C)C(=O)c1c(O)cc(CCC/C=C/NC(=O)OC)oc1=O [DESMETHYL MYXOPYRONIN B] | > 256 | > 256 | > 256 | 0.34 | > 256 | > 256 | > 256 | > 256 | > 256 | 4 (≈ 9.58 µM) | – | – | – | – | – | – |
| CCCC/C(C)=C/C=C(\C)C(=O)c1c(O)cc([C@H](C)CC/C=C/NC(=O)OC)oc1=O [MYXOPYRONIN B] | > 256 | > 256 | > 256 | – | > 256 | > 256 | > 256 | > 256 | > 256 | 1 (≈ 2.32 µM) | 46.5 | 0.92 | – | – | – | – |
| NS(=O)(=O)c1ccc(C(=O)Nc2ccc(-c3ccco3)nc2)cc1 | > 256 | > 256 | > 256 | – | > 256 | > 256 | > 256 | > 256 | > 256 | – | – | – | 12.9 | – | – | – |
| NS(=O)(=O)c1ccc(C(=O)Nc2ccc(OCc3ccccn3)nc2)cc1 | > 256 | > 256 | > 256 | – | > 256 | > 256 | > 256 | > 256 | > 256 | – | 151 | – | – | – | – | – |
| NC(=O)c1ccc(C(=O)Nc2ccc(-n3ccnc3)nc2)cc1 | > 256 | > 256 | > 256 | – | > 256 | > 256 | > 256 | > 256 | > 256 | – | 11.9 | – | – | 0.1 | 0 | 10.5 |
| NS(=O)(=O)c1ccc(C(=O)Nc2ccc(-n3cncn3)nc2)cc1 | > 256 | > 256 | > 256 | – | > 256 | > 256 | > 256 | > 256 | > 256 | – | 13.7 | – | – | 0.6 | 1.4 | 9.3 |
| N#Cc1ccc(C(=O)Nc2ccc(-c3ccccc3)nc2)cc1 | > 256 | > 256 | > 256 | – | > 256 | > 256 | > 256 | > 256 | > 256 | – | – | – | 10.9 | – | – | – |
| NS(=O)(=O)c1ccc(C(=O)Nc2ccc(N3CCOCC3)nc2)cc1 | > 256 | > 256 | > 256 | – | > 256 | > 256 | > 256 | > 256 | > 256 | – | – | – | 0 | – | – | – |
| NS(=O)(=O)c1ccc(C(=O)Nc2cnc3ccccc3c2)cc1 | > 256 | > 256 | > 256 | – | > 256 | > 256 | > 256 | > 256 | > 256 | – | – | – | 0 | – | – | – |
| CS(=O)(=O)c1ccc(C(=O)Nc2ccc(-n3cncn3)nc2)cc1 | > 256 | > 256 | > 256 | – | > 256 | > 256 | > 256 | > 256 | > 256 | – | – | – | 0 | – | – | – |
| N#Cc1ccc(C(=O)Nc2ccc(-n3ccnc3)nc2)cc1 | > 256 | > 256 | > 256 | – | > 256 | > 256 | > 256 | > 256 | > 256 | – | 7.2 | – | – | 1.8 | 0.6 | 17.6 |
| O=C(O)c1ccc(C(=O)Nc2ccc(-n3ccnc3)nc2)cc1 | > 256 | > 256 | > 256 | – | > 256 | > 256 | > 256 | > 256 | > 256 | – | – | – | 0 | – | – | – |
| O=C(Nc1ccc(-n2cncn2)nc1)c1ccccc1 | > 256 | > 256 | > 256 | – | > 256 | > 256 | > 256 | > 256 | > 256 | – | – | – | 0 | – | – | – |
| NS(=O)(=O)c1ccc(C(=O)Nc2ccc(-n3ccnc3)nc2)cc1 | > 256 | > 256 | > 256 | – | > 256 | > 256 | > 256 | > 256 | > 256 | – | 18.9 | – | – | 0 | 0.5 | 14.7 |
| NS(=O)(=O)c1ccc(NC(=O)c2ccc(-n3cncn3)nc2)cc1 | > 256 | > 256 | > 256 | – | > 256 | > 256 | > 256 | > 256 | > 256 | – | – | – | 0 | – | – | – |
| NS(=O)(=O)c1ccc(C(=O)Nc2ccc(N3CCCC3)nc2)cc1 | > 256 | > 256 | > 256 | – | > 256 | > 256 | > 256 | > 256 | > 256 | – | – | – | 17.9 | – | – | – |
| NC(=O)c1ccc(C(=O)Nc2ccc(-n3cncn3)nc2)cc1 | > 256 | > 256 | > 256 | – | > 256 | > 256 | > 256 | > 256 | > 256 | – | 9.9 | – | – | 1.5 | 0 | 5.2 |
| NS(=O)(=O)c1ccc(C(=O)Nc2cccnc2)cc1 | > 256 | > 256 | > 256 | – | > 256 | > 256 | > 256 | > 256 | > 256 | – | – | – | 0 | – | – | – |
| O=C(Nc1ccc(-n2cncn2)nc1)c1ccc(C(F)(F)F)cc1 | > 256 | > 256 | > 256 | – | > 256 | > 256 | > 256 | > 256 | > 256 | – | – | – | 5.9 | – | – | – |
| N#Cc1ccc(C(=O)Nc2cnc3ccccc3c2)cc1 | > 256 | > 256 | > 256 | – | > 256 | > 256 | > 256 | > 256 | > 256 | – | – | – | 0 | – | – | – |
| NS(=O)(=O)c1ccc(C(=O)Nc2ccc(-c3ccccc3)nc2)cc1 | > 256 | > 256 | > 256 | – | > 256 | > 256 | > 256 | > 256 | > 256 | – | – | – | 32.9 | – | – | – |
| COC(=O)c1ccc(C(=O)Nc2ccc(-n3ccnc3)nc2)cc1 | > 256 | > 256 | > 256 | – | > 256 | > 256 | > 256 | > 256 | > 256 | – | – | – | 0 | – | – | – |
| N#Cc1ccc(C(=O)Nc2ccc(-n3cncn3)nc2)cc1 | > 256 | > 256 | > 256 | – | > 256 | > 256 | > 256 | > 256 | > 256 | – | 9.9 | – | – | 0 | 0 | 12 |
